Measured values taken from ChEMBL document CHEMBL1124493, “Synthesis and tumor uptake of 5-82Br- and 5-131I-labeled 5-halo-1-(2-fluoro-2-deoxy-beta-D-ribofuranosyl)uracils” (J Med Chem, 1989).
Values belong to the molecule of their own block, whether it stands above or below them.

Legend:
Mus musculus [1] = assay: Biodistribution of intravenously injected [131I]-labeled compound in bone of BDF1 female mice bearing subcutaneous Lewis lung carcinoma after 0.25 hours; assay type: ADME, organism-based, Bone element; conditions: in vivo, iv
In short: (§1)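 Female BDF1 mice bearing subcutaneous Lewis lung carcinoma received a single intravenous dose of 0.5-1.8 μg of the 131I-labeled nucleoside (55-110 kBq). They were sacrificed at set times, and tissues were weighed wet and γ-counted. Activity is expressed as percent of injected dose per gram of wet tissue, given as mean ± standard deviation for six animals.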

Mus musculus [2] = assay: Biodistribution of intravenously injected [131I]-labeled compound in bone of BDF1 female mice bearing subcutaneous Lewis lung carcinoma after 1 hours; assay type: ADME, organism-based, Bone element; conditions: in vivo, iv; in short: as §1
Mus musculus [3] = assay: Biodistribution of intravenously injected [131I]-labeled compound in blood of BDF1 female mice bearing subcutaneous Lewis lung carcinoma after 0.25 hours; assay type: ADME, organism-based; conditions: in vivo, iv; in short: as §1
Mus musculus [4] = assay: Biodistribution of intravenously injected [131I]-labeled compound in gut of BDF1 female mice bearing subcutaneous Lewis lung carcinoma after 0.25 hours; assay type: ADME, organism-based; conditions: in vivo, iv; in short: as §1
Mus musculus [5] = assay: Biodistribution of intravenously injected [131I]-labeled compound in heart of BDF1 female mice bearing subcutaneous Lewis lung carcinoma after 0.50 hours; assay type: ADME, organism-based; conditions: in vivo, iv, 0.5 h; in short: as §1
Mus musculus [6] = assay: Biodistribution of intravenously injected [131I]-labeled compound in kidney of BDF1 female mice bearing subcutaneous Lewis lung carcinoma after 4 hours; assay type: ADME, organism-based; conditions: in vivo, iv; in short: as §1
Mus musculus [7] = assay: Biodistribution of intravenously injected [131I]-labeled compound in lung of BDF1 female mice bearing subcutaneous Lewis lung carcinoma after 0.25 hours; assay type: ADME, organism-based; conditions: in vivo, iv; in short: as §1
Mus musculus [8] = assay: Biodistribution of intravenously injected [131I]-labeled compound in liver of BDF1 female mice bearing subcutaneous Lewis lung carcinoma after 4 hours; assay type: ADME, organism-based; conditions: in vivo, iv; in short: as §1
Mus musculus [9] = assay: Biodistribution of intravenously injected [131I]-labeled compound in muscle of BDF1 female mice bearing subcutaneous Lewis lung carcinoma after 8 hours; assay type: ADME, organism-based, Muscle tissue; conditions: in vivo, iv
In short: (§2)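 Female BDF1 mice with subcutaneous Lewis lung carcinoma given i.v. 0.5-1.8 μg of 131I-labeled nucleoside (55-110 kBq). Killed at set times. Tissues weighed wet and γ-counted. Radioactivity expressed as percent injected dose per gram wet tissue, mean ± SD of six animals.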

Mus musculus [10] = assay: Biodistribution of intravenously injected [131I]-labeled compound in stomach of BDF1 female mice bearing subcutaneous Lewis lung carcinoma after 0.50 hours; assay type: ADME, organism-based; conditions: in vivo, iv, 0.5 h; in short: as §2
Mus musculus [11] = assay: Biodistribution of intravenously injected [131I]-labeled compound in skin of BDF1 female mice bearing subcutaneous Lewis lung carcinoma after 0.25 hours; assay type: ADME, organism-based, Zone of skin; conditions: in vivo, iv; in short: as §2
Mus musculus [12] = assay: Biodistribution of intravenously injected [131I]-labeled compound in skin of BDF1 female mice bearing subcutaneous Lewis lung carcinoma after 8 hours; assay type: ADME, organism-based, Zone of skin; conditions: in vivo, iv; in short: as §2
Mus musculus [13] = assay: Biodistribution of intravenously injected [131I]-labeled compound in skin of BDF1 female mice bearing subcutaneous Lewis lung carcinoma after 0.50 hours; assay type: ADME, organism-based, Zone of skin; conditions: in vivo, iv, 0.5 h; in short: as §2
Mus musculus [14] = assay: Biodistribution of intravenously injected [131I]-labeled compound in spleen of BDF1 female mice bearing subcutaneous Lewis lung carcinoma after 8 hours; assay type: ADME, organism-based; conditions: in vivo, iv; in short: as §2
Mus musculus [15] = assay: Biodistribution of intravenously injected [131I]-labeled compound in spleen of BDF1 female mice bearing subcutaneous Lewis lung carcinoma after 0.50 hours; assay type: ADME, organism-based; conditions: in vivo, iv, 0.5 h; in short: as §2
Mus musculus [16] = assay: Biodistribution of intravenously injected [131I]-labeled compound in spleen of BDF1 female mice bearing subcutaneous Lewis lung carcinoma after 1 hours; assay type: ADME, organism-based; conditions: in vivo, iv; in short: as §2
Mus musculus [17] = species on record: Mus musculus; assay: Urinary [131I]- compound observed in BDF1 female mice bearing lewis lung tumor after 24 hr of injected [131I]-compound; assay type: functional, tissue-based; conditions: Urine
Mus musculus [18] = species on record: Mus musculus; assay: Urinary [131I]5-iodouracil observed in BDF1 female mice bearing lewis lung tumor after 6-7 hr of injected [131I]-compound; assay type: functional, tissue-based; conditions: Urine
Mus musculus [19] = assay: Biodistribution of intravenously injected [131I]-labeled compound in tumor of BDF1 female mice bearing subcutaneous Lewis lung carcinoma after 2 hours; assay type: ADME, organism-based; conditions: in vivo, iv; in short: as §2
Mus musculus [20] = assay: Biodistribution of intravenously injected [82Br]-labeled compound in tumor of BDF1 female mice bearing subcutaneous Lewis lung carcinoma after 1 hours; assay type: ADME, organism-based; conditions: in vivo, iv
Mus musculus [21] = assay: Biodistribution of intravenously injected [82Br]-labeled compound in tumor of BDF1 female mice bearing subcutaneous Lewis lung carcinoma after 4 hr; assay type: ADME, organism-based; conditions: in vivo, iv
Mus musculus [22] = assay: Biodistribution of intravenously injected [82Br]-labeled compound in tumor of BDF1 female mice bearing subcutaneous Lewis lung carcinoma after 24 hours; assay type: ADME, organism-based; conditions: in vivo, iv
Mus musculus [23] = assay: Biodistribution of intravenously injected [82Br]-labeled compound in heart of BDF1 female mice bearing subcutaneous Lewis lung carcinoma after 0.25 hours; assay type: ADME, organism-based; conditions: in vivo, iv
In short: (§3)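 Female BDF1 mice with subcutaneous Lewis lung carcinoma given an iv injection of [82Br]-labelled nucleoside, 47-130 μg carrying 20-60 kBq 82Br. Tissues were excised, weighed wet and γ-counted. Values are percent injected dose per gram of wet tissue, mean ± standard deviation of six animals, with organ-to-tumour ratios derived.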

Mus musculus [24] = assay: Biodistribution of intravenously injected [82Br]-labeled compound in heart of BDF1 female mice bearing subcutaneous Lewis lung carcinoma after 4 hours; assay type: ADME, organism-based; conditions: in vivo, iv; in short: as §3
Mus musculus [25] = assay: Biodistribution of intravenously injected [82Br]-labeled compound in kidney of BDF1 female mice bearing subcutaneous Lewis lung carcinoma after 1 hours; assay type: ADME, organism-based; conditions: in vivo, iv; in short: as §3
Mus musculus [26] = assay: Biodistribution of intravenously injected [82Br]-labeled compound in liver of BDF1 female mice bearing subcutaneous Lewis lung carcinoma after 0.25 hours; assay type: ADME, organism-based; conditions: in vivo, iv; in short: as §3
Mus musculus [27] = assay: Biodistribution of intravenously injected [82Br]-labeled compound in blood of BDF1 female mice bearing subcutaneous Lewis lung carcinoma after 0.50 hours; assay type: ADME, organism-based; conditions: in vivo, iv, 0.5 h
In short: (§4)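 82Br-labeled nucleoside given intravenously to female BDF1 mice bearing subcutaneous Lewis lung carcinoma, at 47-130 μg carrying 20-60 kBq. Mice sacrificed at each time point. Wet-weighed tissues γ-counted. Values are percent injected dose per gram wet tissue, mean ± SD, n = 6.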

Mus musculus [28] = assay: Biodistribution of intravenously injected [82Br]-labeled compound in blood of BDF1 female mice bearing subcutaneous Lewis lung carcinoma after 1 hours; assay type: ADME, organism-based; conditions: in vivo, iv; in short: as §4
Mus musculus [29] = assay: Biodistribution of intravenously injected [82Br]-labeled compound in blood of BDF1 female mice bearing subcutaneous Lewis lung carcinoma after 4 hours; assay type: ADME, organism-based; conditions: in vivo, iv; in short: as §4
Mus musculus [30] = assay: Biodistribution of intravenously injected [82Br]-labeled compound in muscle of BDF1 female mice bearing subcutaneous Lewis lung carcinoma after 1 hours; assay type: ADME, organism-based, Muscle tissue; conditions: in vivo, iv; in short: as §3
Mus musculus [31] = assay: Biodistribution of intravenously injected [82Br]-labeled compound in muscle of BDF1 female mice bearing subcutaneous Lewis lung carcinoma after 24 hours; assay type: ADME, organism-based, Muscle tissue; conditions: in vivo, iv; in short: as §3
Mus musculus [32] = assay: Biodistribution of intravenously injected [82Br]-labeled compound in liver of BDF1 female mice bearing subcutaneous Lewis lung carcinoma after 24 hours; assay type: ADME, organism-based; conditions: in vivo, iv; in short: as §3
Mus musculus [33] = assay: Biodistribution of intravenously injected [82Br]-labeled compound in lung of BDF1 female mice bearing subcutaneous Lewis lung carcinoma after 0.25 hours; assay type: ADME, organism-based; conditions: in vivo, iv; in short: as §3
Mus musculus [34] = assay: Biodistribution of intravenously injected [82Br]-labeled compound in stomach of BDF1 female mice bearing subcutaneous Lewis lung carcinoma after 0.25 hours; assay type: ADME, organism-based; conditions: in vivo, iv
Mus musculus [35] = assay: Biodistribution of intravenously injected [82Br]-labeled compound in stomach of BDF1 female mice bearing subcutaneous Lewis lung carcinoma after 1 hours; assay type: ADME, organism-based; conditions: in vivo, iv
Mus musculus [36] = assay: Biodistribution of intravenously injected [82Br]-labeled compound in stomach of BDF1 female mice bearing subcutaneous Lewis lung carcinoma after 2 hours; assay type: ADME, organism-based; conditions: in vivo, iv
Mus musculus [37] = assay: Biodistribution of intravenously injected [82Br]-labeled compound in stomach of BDF1 female mice bearing subcutaneous Lewis lung carcinoma after 24 hours; assay type: ADME, organism-based; conditions: in vivo, iv
Mus musculus [38] = assay: Biodistribution of intravenously injected [82Br]-labeled compound in blood of BDF1 female mice bearing subcutaneous Lewis lung carcinoma after 0.25 hours; assay type: ADME, organism-based; conditions: in vivo, iv; in short: as §4

- Injected dose/g (Mus musculus [1]): 2.4%
- Injected dose/g (Mus musculus [2]): 1.5%
- Injected dose/g (Mus musculus [3]): 19%
- Injected dose/g (Mus musculus [4]): 3.1%
- Injected dose/g (Mus musculus [5]): 6.4%
- Injected dose/g (Mus musculus [6]): 7.3%
- Injected dose/g (Mus musculus [7]): 7.9%
- Injected dose/g (Mus musculus [8]): 2.6%
- Injected dose/g (Mus musculus [9]): 0.7%
- Injected dose/g (Mus musculus [10]): 4.6%
- Injected dose/g (Mus musculus [11]): 5.2%
- Injected dose/g (Mus musculus [12]): 2.1%
- Injected dose/g (Mus musculus [13]): 3.8%
- Injected dose/g (Mus musculus [14]): 1%
- Injected dose/g (Mus musculus [15]): 2.9%
- Injected dose/g (Mus musculus [16]): 2.5%
- Injected dose/g (Mus musculus [19]): 3.8%
Structure (SMILES): O=c1[nH]c(=O)n([C@@H]2O[C@H](CO)[C@@H](O)[C@H]2F)cc1I
- Radioactive constituents (Mus musculus [17]): 37.4%
- Radioactive constituents (Mus musculus [18]): 0%

- Injected dose/g (Mus musculus [20]): 0.67%
- Injected dose/g (Mus musculus [21]): 0.37%
- Injected dose/g (Mus musculus [22]): 0.32%
- Injected dose/g (Mus musculus [23]): 1.61%
- Injected dose/g (Mus musculus [24]): 0.49%
- Injected dose/g (Mus musculus [25]): 1.12%
- Injected dose/g (Mus musculus [26]): 1.45%
- Injected dose/g (Mus musculus [27]): 1.36%
- Injected dose/g (Mus musculus [28]): 0.78%
- Injected dose/g (Mus musculus [29]): 0.6%
- Injected dose/g (Mus musculus [30]): 0.21%
- Injected dose/g (Mus musculus [31]): 0.09%
- Injected dose/g (Mus musculus [32]): 0.18%
- Injected dose/g (Mus musculus [33]): 1.7%
- Injected dose/g (Mus musculus [34]): 1.29%
- Injected dose/g (Mus musculus [35]): 0.5%
- Injected dose/g (Mus musculus [36]): 0.52%
- Injected dose/g (Mus musculus [37]): 0.34%
- Injected dose/g (Mus musculus [38]): 2.68%
Structure (SMILES): O=c1[nH]c(=O)n([C@H]2O[C@@H](CO)[C@H](O)[C@H]2F)cc1Br
